From ChEMBL document CHEMBL2169868, “Flavone-based novel antidiabetic and antidyslipidemic agents” (J Med Chem, 2012)
Calls of active or inactive are those of the source. The rule behind the calls is not given here.

Experiments:
[1] = Volume of distribution in Sprague-Dawley rat at 10 mg/kg, iv by LC-MS/MS method; assay type: ADME, organism-based; design: dose 10 mg/kg, route intravenous; details: in vivo
In short: (§1)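 Male Sprague−Dawley rats, 225 ± 25 g. Single tail-vein dose of 10 mg/kg in DMF/PG/water (5:4:1), 0.2 μ filtered. Blood drawn from 0.08 to 48 h. Plasma spun at 2000g for 10 min at 4 °C and kept at −60 °C. LC-MS/MS with linear range 0.78−400 ng/mL; noncompartmental parameters.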

Rattus norvegicus [2] = assay: Volume of distribution in Sprague-Dawley rat at 40 mg/kg, po by LC-MS/MS method; assay type: ADME, organism-based; design: dose 40 mg/kg, route oral; details: in vivo
In short: (§2)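 Male Sprague−Dawley rats fasted 10−12 h, then given a single 40 mg/kg oral gavage as an aqueous 0.5% methyl cellulose suspension. Blood drawn from 0.25 to 120 h. Plasma spun at 2000g for 10 min at 4 °C and stored at −60 °C. LC-MS/MS, linear range 0.78−400 ng/mL.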

[3] = Mean residence time in Sprague-Dawley rat at 10 mg/kg, iv by LC-MS/MS method; assay type: ADME, organism-based; design: dose 10 mg/kg, route intravenous; details: in vivo; in short: as §1
[4] = Mean residence time in Sprague-Dawley rat at 40 mg/kg, po by LC-MS/MS method; assay type: ADME, organism-based; design: dose 40 mg/kg, route oral; details: in vivo; in short: as §2
[5] = Plasma clearance in Sprague-Dawley rat at 10 mg/kg, iv by LC-MS/MS method; assay type: ADME, organism-based; design: dose 10 mg/kg, route intravenous; in short: as §1
[6] = Plasma clearance in Sprague-Dawley rat at 40 mg/kg, po by LC-MS/MS method; assay type: ADME, organism-based; design: dose 40 mg/kg, route oral; in short: as §2
[7] = Tmax in Sprague-Dawley rat at 40 mg/kg, po by LC-MS/MS method; assay type: ADME, organism-based; design: dose 40 mg/kg, route oral; details: in vivo; in short: as §2
[8] = Cmax in Sprague-Dawley rat at 10 mg/kg, iv by LC-MS/MS method; assay type: ADME, organism-based; design: dose 10 mg/kg, route intravenous; details: in vivo; in short: as §1
[9] = Cmax in Sprague-Dawley rat at 40 mg/kg, po by LC-MS/MS method; assay type: ADME, organism-based; design: dose 40 mg/kg, route oral; details: in vivo; in short: as §2
Syrian golden hamster [10] = assay: Antidyslipidemic activity in high fructose and high-fat diet fed dyslipidemic Syrian golden hamster model assessed as reduction in body weight at 25 mg/kg/day for 7 days; assay type: functional, Mesocricetus auratus; design: scale not given: the % may be the effect or the level left
In short: (§3)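 Syrian golden hamsters fed high-fructose high-fat diet; oral dosing in 1% gum acacia at 10, 30, 100 mg/kg (or 25 mg/kg) for 7 days, sham control given vehicle; plasma TG, cholesterol, LDL-C, HDL-C, glycerol and NEFA (kits), lipoprotein lipase activity and body weight; % change versus HFD control, six hamsters per group.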

Syrian golden hamster [11] = assay: Antidyslipidemic activity in high fructose and high-fat diet fed dyslipidemic Syrian golden hamster model assessed as increase in HDL-cholesterol level at 25 mg/kg/day for 7 days; assay type: functional, Mesocricetus auratus
Syrian golden hamster [12] = assay: Antidyslipidemic activity in high fructose and high-fat diet fed dyslipidemic Syrian golden hamster model assessed as reduction in LDL-cholesterol level at 25 mg/kg/day for 7 days; assay type: functional, Mesocricetus auratus; design: scale not given: the % may be the effect or the level left; in short: as §3
Syrian golden hamster [13] = assay: Antidyslipidemic activity in high fructose and high-fat diet fed dyslipidemic Syrian golden hamster model assessed as reduction in cholesterol level at 25 mg/kg/day for 7 days; assay type: functional, Mesocricetus auratus; design: scale not given: the % may be the effect or the level left
Syrian golden hamster [14] = assay: Antidyslipidemic activity in high fructose and high-fat diet fed dyslipidemic Syrian golden hamster model assessed as reduction in triglyceride level at 25 mg/kg/day for 7 days; assay type: functional, Mesocricetus auratus; design: scale not given: the % may be the effect or the level left
In short: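 HFD-fed Syrian golden hamsters, six per group, fed a high-fructose diet. Oral dosing in 1% gum acacia for 7 days. Sham group received vehicle. Plasma TG was measured and body weight tracked. Results given as % change versus HFD control.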

Syrian golden hamster [15] = assay: Antidyslipidemic activity in high fructose and high-fat diet fed dyslipidemic Syrian golden hamster model assessed as reduction in body weight at 100 mg/kg/day for 7 days; assay type: functional, organism-based; details: Mesocricetus auratus; in short: as §3
Syrian golden hamster [16] = assay: Antidyslipidemic activity in high fructose and high-fat diet fed dyslipidemic Syrian golden hamster model assessed as increase in HDL-cholesterol level at 100 mg/kg/day for 7 days; assay type: functional, Mesocricetus auratus
Syrian golden hamster [17] = assay: Antidyslipidemic activity in high fructose and high-fat diet fed dyslipidemic Syrian golden hamster model assessed as reduction in LDL-cholesterol level at 100 mg/kg/day for 7 days; assay type: functional, Mesocricetus auratus; design: scale not given: the % may be the effect or the level left; in short: as §3
Syrian golden hamster [18] = assay: Antidyslipidemic activity in high fructose and high-fat diet fed dyslipidemic Syrian golden hamster model assessed as reduction in cholesterol level at 100 mg/kg/day for 7 days; assay type: functional, Mesocricetus auratus; design: scale not given: the % may be the effect or the level left
Syrian golden hamster [19] = assay: Antidyslipidemic activity in high fructose and high-fat diet fed dyslipidemic Syrian golden hamster model assessed as reduction in triglyceride level at 100 mg/kg/day for 7 days; assay type: functional, Mesocricetus auratus; design: scale not given: the % may be the effect or the level left; in short: as §3
Mus musculus [20] = assay: Reduction in body weight in diabetic C57BL/KsJ db/db mouse model in hyperglycemia at 25 mg/kg, po qd for 10 days relative to untreated control; assay type: functional
In short: (§4)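 db/db mice (C57BL/KsJ, 12−18 weeks, 40−50 g, glucose 200−350 mg/dL), housed at 23 ± 2.0 °C on a 12 h light cycle. Oral dosing daily for 10 days. Blood glucose checked each morning through day 9. Body weight recorded daily from day 1 to day 10. Mean % change versus vehicle, 5 mice per group; Student t test.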

Mus musculus [21] = assay: Antihyperglycemic activity in diabetic C57BL/KsJ db/db mouse model assessed as reduction in plasma insulin level in hyperglycemia at 25 mg/kg, po qd for 10 days; assay type: functional; design: scale not given: the % may be the effect or the level left
In short: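 db/db mice dosed orally every day for 10 days. On day 11, retro-orbital blood was drawn and plasma insulin measured. Mean % change versus vehicle-treated control, 5 mice per group; Student t test.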

Mus musculus [22] = assay: Antidyslipidemic activity in diabetic C57BL/KsJ db/db mouse model assessed as increase in plasma HDL-C/cholesterol ratio at 25 mg/kg, po qd for 10 days; assay type: functional
In short: (§5)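 db/db mice (blood glucose 200−350, TG 170−250, cholesterol 170−250, HDL-C 32−40 mg/dL) dosed orally at 25 mg/kg daily for 10 days; retro-orbital blood taken on day 11 for plasma TG, cholesterol and HDL-C (and HDL-C/CHOL ratio); mean % change versus vehicle control, 5 mice per group; Student t test.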

Mus musculus [23] = assay: Antidyslipidemic activity in diabetic C57BL/KsJ db/db mouse model assessed as reduction in plasma cholesterol level at 25 mg/kg, po qd for 10 days; assay type: functional; design: scale not given: the % may be the effect or the level left; in short: as §5
Mus musculus [24] = assay: Antidyslipidemic activity in diabetic C57BL/KsJ db/db mouse model assessed as increase in plasma HDL-cholesterol level at 25 mg/kg, po qd for 10 days; assay type: functional; in short: as §5
Mus musculus [25] = assay: Antidyslipidemic activity in diabetic C57BL/KsJ db/db mouse model assessed as reduction in plasma triglyceride level at 25 mg/kg, po qd for 10 days; assay type: functional; design: scale not given: the % may be the effect or the level left; in short: as §5
Mus musculus [26] = assay: Antihyperglycemic activity in diabetic C57BL/KsJ db/db mouse model assessed as improvement in glucose tolerance in hyperglycemia at 25 mg/kg, po qd for 10 days; assay type: functional
In short: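 Male/female C57BL/KsJ db/db mice, 12−18 weeks, 40−50 g, selected for glucose 200−350 mg/dL. Oral dosing daily for 10 days. OGTT on day 10 after an overnight fast: compound at −30 min, then 3 g/kg oral glucose at 0 min. Glucose read at 30, 60, 90 and 120 min. AUC taken versus vehicle, 5 mice per group.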

Mus musculus [27] = assay: Antihyperglycemic activity in diabetic C57BL/KsJ db/db mouse model assessed as reduction in hyperglycemia at 25 mg/kg, po qd for 10 days; assay type: functional; design: scale not given: the % may be the effect or the level left; in short: as §4
Rattus norvegicus [28] = assay: Antihyperlipidemic activity in Triton-induced dyslipidemic Wistar rat model assessed as reduction in phospholipid level at 100 mg/kg, po; assay type: functional; design: scale not given: the % may be the effect or the level left
In short: (§6)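 Male Wistar rats, 8−10 weeks, about 160 g, fed normal pellet diet. Triton X-100 given at 400 mg/kg ip; compound given orally in 1% gum acacia. Retro-orbital blood taken 18 h after Triton and serum separated at 1500g for 10 min. TG and cholesterol measured by kit. Mean % change versus dyslipidemic control, 5 animals.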

Rattus norvegicus [29] = assay: Antihyperlipidemic activity in Triton-induced dyslipidemic Wistar rat model assessed as reduction in cholesterol level at 100 mg/kg, po; assay type: functional; design: scale not given: the % may be the effect or the level left; in short: as §6
Rattus norvegicus [30] = assay: Antihyperlipidemic activity in Triton-induced dyslipidemic Wistar rat model assessed as reduction in triglyceride level at 100 mg/kg, po; assay type: functional; design: scale not given: the % may be the effect or the level left; in short: as §6
[31] = Oral bioavailability in Sprague-Dawley rat at 40 mg/kg by LC-MS/MS method; assay type: ADME, organism-based; details: in vivo; in short: as §2
[32] = Elimination half life in Sprague-Dawley rat at 10 mg/kg, iv by LC-MS/MS method; assay type: ADME, organism-based; design: dose 10 mg/kg, route intravenous; details: in vivo, read-out: beta t1/2 (converted); in short: as §1
[33] = Elimination half life in Sprague-Dawley rat at 40 mg/kg, po by LC-MS/MS method; assay type: ADME, organism-based; design: dose 40 mg/kg, route oral; details: in vivo, read-out: beta t1/2 (converted); in short: as §2
Rattus norvegicus [34] = assay: AUC in Sprague-Dawley rat at 10 mg/kg, iv by LC-MS/MS method; details: in vivo
Rattus norvegicus [35] = assay: AUC in Sprague-Dawley rat at 40 mg/kg, po by LC-MS/MS method; details: in vivo

CC(C)(C)NCC(O)COc1ccc2c(=O)cc(-c3cc(OCc4ccccc4)cc(OCc4ccccc4)c3)oc2c1 (racemic)
Vd [1]: 69.4 L/kg
Vd (Rattus norvegicus [2]): 96.73 L/kg
MRT [3]: 22.8 h
MRT [4]: 43.2 h
clearance [5]: 60.8 mL/min/kg
CL/F [6]: 57 mL/min/kg
Tmax [7]: 8 h
Cmax [8]: 998 ng/mL
Cmax [9]: 60.9 ng/mL
Activity (Syrian golden hamster [10]): 8.89%
Activity (Syrian golden hamster [11]): 13.3%
Activity (Syrian golden hamster [12]): 23.3%
Activity (Syrian golden hamster [13]): 15.3%
Activity (Syrian golden hamster [14]): 22.2%
Activity (Syrian golden hamster [15]): Active
Activity (Syrian golden hamster [16]): 20%
Activity (Syrian golden hamster [17]): 61.9%
Activity (Syrian golden hamster [18]): 22.9%
Activity (Syrian golden hamster [19]): 61.5%
Activity (Mus musculus [20]): inactive
Activity (Mus musculus [21]): 30.6%
Percent increase in HDL-C/cholesterol ratio vs vehicle (Mus musculus [22]): 55.7
Activity (Mus musculus [23]): 22.3%
Activity (Mus musculus [24]): 20.9%
Activity (Mus musculus [25]): 20.1%
Activity (Mus musculus [26]): 25.9%
Activity (Mus musculus [27]): 38.3%
Activity (Rattus norvegicus [28]): 18%
Activity (Rattus norvegicus [29]): 21%
Activity (Rattus norvegicus [30]): 9%
bioavailability [31]: 29.5%
half-life [32]: 16.3 h
half-life [33]: 19.6 h
AUC (Rattus norvegicus [34]): 2717.5 ng·h/mL
AUC (Rattus norvegicus [35]): 3469.28 ng·h/mL
